These results are taken from ChEMBL document CHEMBL2390864, “Artemisinin-derived dimer phosphate esters as potent anti-cytomegalovirus (anti-CMV) and anti-cancer agents: a structure-activity study” (Bioorg Med Chem, 2013).

One series relates to PBMC. In words: Cytotoxicity against PHA-stimulated human PBMC cells after 48 hrs by Alamar Blue assay. It is filed as cell-based. The essentials: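 PBMCs came from 4 consenting healthy volunteers and were stimulated with phytohemagglutinin (10 µg/ml) for 24 h. Drug or vehicle was then added for a further 48 h, and viability was read by AlamarBlue. IC50 is the average of 4 experiments, each run in triplicate.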
On the technique in general: Alamar Blue is a resazurin reagent that responds to reducing activity.

Series [1] can be described thus: Cytotoxicity against human JURKAT-TALL cells after 48 hrs by Alamar Blue assay. It is filed as functional, cell-based. The essentials:
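Jurkat T-ALL cells were treated with compound for 48 h, and growth inhibition was read by AlamarBlue assay to give IC50.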

The next series deals with Cytomegalovirus. In words: Antiviral activity against Cytomegalovirus infected in HFF after 72 hrs by luciferase reporter gene assay. It is filed as functional, organism-based. To be noted: Human betaherpesvirus 5, 72 h. A digest of the protocol: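 Human foreskin fibroblasts (HFFs) were infected with CMV and treated with compound across a dose range. Luciferase activity was read at 72 h post infection as a marker of late CMV gene expression. EC50 was derived from this read-out.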
Background: In a reporter assay the amount or activity of a reporter protein is the signal.

Series [2] is described as follows: Therapeutic index, ratio of IC50 for PHA-stimulated human PBMC cells to IC50 for human JURKAT-TALL cells. Particulars: PHA-stimulated PBMC cells versus JURKAT-TALL cells, read-out: Ratio IC50. In kind it is cell-based. A digest of the protocol: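 The therapeutic index is the IC50 in PHA-stimulated PBMCs (PHA 10 µg/ml for 24 h, then drug for 48 h, AlamarBlue) divided by the IC50 in Jurkat cells (drug for 48 h, AlamarBlue).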

Series [3] can be described thus: Selectivity index, ratio of CC50 for HFF to EC50 for Cytomegalovirus.

Molecules are shown by their SMILES. pEC50, pIC50: −log10 of the molar value.

Regarding `CO[C@H]1O[C@@H]2O[C@@]3(C)CC[C@H]4[C@H](C)CC[C@@H]([C@H]1C)[C@@]24OO3`, the results for the pIC50 (in the series with PBMC; in series [1]) were below 4.00 and below 4.52, respectively. The same compound gave a pEC50 in the series with Cytomegalovirus of 5.28.

Turning to `C[C@H]1[C@@H](CC(COP(=O)(O)Oc2ccccc2)C[C@H]2O[C@@H]3O[C@@]4(C)CC[C@H]5[C@H](C)CC[C@@H]([C@H]2C)[C@@]35OO4)O[C@@H]2O[C@@]3(C)CC[C@H]4[C@H](C)CC[C@@H]1[C@@]24OO3` (stereo partly specified), the pIC50 with PBMC was below 4.40; in series [1], 5.13. This compound had a pEC50 with Cytomegalovirus below 6.52.

Take `COc1cccc2c1C(=O)c1c(O)c3c(c(O)c1C2=O)C[C@@](O)(C(=O)CO)C[C@@H]3O[C@H]1C[C@H](N)[C@H](O)[C@H](C)O1` [DOXORUBICIN]: the negative logarithm of the IC50 (pIC50) in the series on PBMC was 6.57; in series [1], 8.02.

In turn, `C[C@H]1[C@@H](CC(CO)C[C@H]2O[C@@H]3O[C@@]4(C)CC[C@H]5[C@H](C)CC[C@@H]([C@H]2C)[C@@]35OO4)O[C@@H]2O[C@@]3(C)CC[C@H]4[C@H](C)CC[C@@H]1[C@@]24OO3` (stereo partly specified) had a pEC50 in the series on Cytomegalovirus of 6.80.

`C[C@H]1[C@@H](CC(COP2(=S)Oc3ccccc3-c3ccccc3O2)C[C@H]2O[C@@H]3O[C@@]4(C)CC[C@H]5[C@H](C)CC[C@@H]([C@H]2C)[C@@]35OO4)O[C@@H]2O[C@@]3(C)CC[C@H]4[C@H](C)CC[C@@H]1[C@@]24OO3` (stereo partly specified): the selectivity ratio in series [2] was above 20.7. For the same compound, the negative logarithm of the IC50 (pIC50) with PBMC is below 4.40; in series [1] it was 5.71. Moreover, the pEC50 in the series on Cytomegalovirus was 7.15.

Turning to `C[C@H]1[C@@H](CC(COP2(=O)Oc3ccccc3-c3ccccc3O2)C[C@H]2O[C@@H]3O[C@@]4(C)CC[C@H]5[C@H](C)CC[C@@H]([C@H]2C)[C@@]35OO4)O[C@@H]2O[C@@]3(C)CC[C@H]4[C@H](C)CC[C@@H]1[C@@]24OO3` (stereo partly specified), the selectivity ratio in series [2] stood at 10.4. Also, the pIC50 is 5.64 with PBMC and 6.66 in series [1]. Further, the pEC50 in the series on Cytomegalovirus was 7.14.

For `C[C@H]1[C@@H](CC(COP(=S)(Oc2ccccc2)Oc2ccccc2)C[C@H]2O[C@@H]3O[C@@]4(C)CC[C@H]5[C@H](C)CC[C@@H]([C@H]2C)[C@@]35OO4)O[C@@H]2O[C@@]3(C)CC[C@H]4[C@H](C)CC[C@@H]1[C@@]24OO3` (stereo partly specified), the selectivity ratio in series [2] is above 22.9. Besides, the results for the pIC50 (in the series on PBMC; in series [1]) were below 4.40 and 5.76, respectively. Further, the pEC50 in the series on Cytomegalovirus is 7.11.

With `C[C@H]1[C@H](OC(=O)CCC(=O)O)O[C@@H]2O[C@@]3(C)CC[C@H]4[C@H](C)CC[C@@H]1[C@@]24OO3` [SODIUM ARESUNATE], the selectivity ratio in series [2] came out at 4. The pIC50 with PBMC was 4.56; in series [1], 5.16. In the series with Cytomegalovirus, this compound gave a pEC50 of 4.73.

With `CC(C)c1ccc(OP(=O)(OCC(C[C@H]2O[C@@H]3O[C@@]4(C)CC[C@H]5[C@H](C)CC[C@@H]([C@H]2C)[C@@]35OO4)C[C@H]2O[C@@H]3O[C@@]4(C)CC[C@H]5[C@H](C)CC[C@@H]([C@H]2C)[C@@]35OO4)Oc2ccc(C(C)C)cc2)cc1` (stereo partly specified), in series [2], the selectivity ratio is above 78.3. Moreover, the pIC50 is below 4.40 in the series on PBMC and 6.29 in series [1]. The pEC50 in the series with Cytomegalovirus is 6.52.

With `C[C@H]1[C@@H](CC(COP(=O)(Oc2ccccc2)Oc2ccccc2)C[C@H]2O[C@@H]3O[C@@]4(C)CC[C@H]5[C@H](C)CC[C@@H]([C@H]2C)[C@@]35OO4)O[C@@H]2O[C@@]3(C)CC[C@H]4[C@H](C)CC[C@@H]1[C@@]24OO3` (stereo partly specified), the selectivity ratio in series [2] was found to be 14.8. Further, the pIC50 in the series with PBMC was 5.83; in series [1], 7.00. The compound also showed a pEC50 in the series with Cytomegalovirus of 7.41. Moreover, the “Ratio CC50/EC50” value in series [3] worked out at 1500.

For the compound `C[C@H]1[C@@H](CC(COP(=O)(OC2CCCCC2)OC2CCCCC2)C[C@H]2O[C@@H]3O[C@@]4(C)CC[C@H]5[C@H](C)CC[C@@H]([C@H]2C)[C@@]35OO4)O[C@@H]2O[C@@]3(C)CC[C@H]4[C@H](C)CC[C@@H]1[C@@]24OO3` (stereo partly specified), the selectivity ratio in series [2] was determined as 7.1. Also, the pIC50 in the series on PBMC is 5.69; in series [1], 6.54. In the series on Cytomegalovirus, this compound had a pEC50 of 7.36.

`C[C@H]1[C@@H](CC(COP(=O)(Oc2ccc(Cl)cc2)Oc2ccc(Cl)cc2)C[C@H]2O[C@@H]3O[C@@]4(C)CC[C@H]5[C@H](C)CC[C@@H]([C@H]2C)[C@@]35OO4)O[C@@H]2O[C@@]3(C)CC[C@H]4[C@H](C)CC[C@@H]1[C@@]24OO3` (stereo partly specified): the selectivity ratio in series [2] was above 263. The values for the pIC50 (in the series with PBMC; in series [1]) were below 4.40 and 6.82, respectively. The compound further had a pEC50 in the series with Cytomegalovirus of 7.18.

Take `Cc1cccc(C)c1OP(=O)(OCC(C[C@H]1O[C@@H]2O[C@@]3(C)CC[C@H]4[C@H](C)CC[C@@H]([C@H]1C)[C@@]24OO3)C[C@H]1O[C@@H]2O[C@@]3(C)CC[C@H]4[C@H](C)CC[C@@H]([C@H]1C)[C@@]24OO3)Oc1c(C)cccc1C` (stereo partly specified): in series [2], the selectivity ratio is above 135. The pIC50 in the series on PBMC is below 4.40; in series [1], 6.53. For the same compound, the negative-log EC50 (pEC50) in the series on Cytomegalovirus is 7.15.

In general, pIC50 refers to the negative decadic logarithm of the IC50, by convention in mol/L. Broadly, the pEC50 is the EC50 on a negative log10 scale, so that one unit is a factor of ten. A high value points to a small EC50.
